According to PMC4176373 (Nucleic Acids Research, 2014):

How the values were obtained:
[1] = target: mouse eIF4E(28–217) (Mus musculus, UniProt P63073); settings: 50 mM HEPES/KOH (pH 7.2), 100 mM KCl, 20°C; cited from earlier work
[2] = target: T1, hDcpS (Homo sapiens, UniProt Q96C86); settings: pH 7.6, 20°C; cited from earlier work
T1 sequence (Q96C86 1-337): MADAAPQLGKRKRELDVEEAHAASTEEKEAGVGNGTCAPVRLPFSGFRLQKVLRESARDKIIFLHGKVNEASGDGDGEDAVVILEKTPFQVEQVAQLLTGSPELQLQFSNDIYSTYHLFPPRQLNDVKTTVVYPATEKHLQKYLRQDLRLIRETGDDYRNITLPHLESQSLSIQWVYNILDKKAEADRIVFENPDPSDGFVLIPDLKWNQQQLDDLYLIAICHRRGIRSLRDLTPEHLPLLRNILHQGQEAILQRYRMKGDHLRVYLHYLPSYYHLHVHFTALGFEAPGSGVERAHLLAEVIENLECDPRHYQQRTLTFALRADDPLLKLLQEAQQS

[3] = target: T2, CeDcpS (Caenorhabditis elegans, UniProt G5EFS4); settings: pH 7.6, 20°C; cited from earlier work
T2 sequence (G5EFS4 1-311): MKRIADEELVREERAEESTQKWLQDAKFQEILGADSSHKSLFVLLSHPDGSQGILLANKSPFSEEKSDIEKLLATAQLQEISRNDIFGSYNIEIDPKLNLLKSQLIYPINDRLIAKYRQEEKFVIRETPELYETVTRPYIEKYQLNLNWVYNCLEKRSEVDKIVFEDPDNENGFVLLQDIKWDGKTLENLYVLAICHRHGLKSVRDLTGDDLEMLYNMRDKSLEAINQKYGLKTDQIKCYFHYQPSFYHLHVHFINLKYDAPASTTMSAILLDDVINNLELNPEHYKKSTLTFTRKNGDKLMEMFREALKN

[4] = Stacking measurements; type: physicochemical; settings: 0.1 M phosphate buffer, pH 5.2, 20°C; from fluorescence intensity of 7-methylguanosine; mean ± SD
Outline: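 Dinucleotide fluorescence intensity compared with m⁷GMP (7-methylguanosine fluorophore) in phosphate buffer, pH 5.2, at 20 °C. Stacked fraction calculated as (F_m7GMP − F_cap)/F_m7GMP, since stacking partially quenches 7-methylguanosine fluorescence. Values given as mean ± SD.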

[5] = test system: human immature dendritic cells (hiDCs); assay: Luciferase expression from 5′-capped mRNAs in dendritic cells; type: cell-based; settings: luciferase mRNA capped with the analog, electroporated into hiDCs
Outline: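 Luciferase mRNA made by T7 in vitro transcription with the cap dinucleotide added co-transcriptionally; plasmid DNA digested and RNA purified. Capped mRNA electroporated into human immature dendritic cells. Luciferase activity read at 2, 4, 8, 24, 48 and 72 h, in duplicate, and normalised to cell number. Time of maximal expression derived by spline interpolation of the time course.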

[6] = target: T2, CeDcpS; assay: HPLC-based assay of DcpS-mediated hydrolysis, Assay 2; type: biochemical; settings: DcpS 200 nM, cap analog 15 μM, pH 7.6, 20 °C
Outline: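 Substrate at 15 µM sits 10 min at 20°C in 50 mM Tris HCl, 200 mM KCl, 0.5 mM EDTA, 1 mM DTT (final pH 7.6) before enzyme is added to 0.2 μM. Aliquots are heat-stopped at 97°C for 2.5 min at 10 and 90 min. Analysis is RP HPLC (methanol 0–30% in 0.1 M KH₂PO₄), reading A260 and fluorescence (ex 280/em 337 nm). Output is x = % substrate hydrolysed, with the substrate peak multiplied by 1.1. CeDcpS was E. coli-expressed and Ni-NTA-purified.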

[7] = target: T1, hDcpS; assay: HPLC-based assay of DcpS-mediated hydrolysis, Assay 2; type: biochemical; settings: DcpS 200 nM, cap analog 15 μM, pH 7.6, 20 °C

Chain of mouse eIF4E(28–217) (P63073 28-217): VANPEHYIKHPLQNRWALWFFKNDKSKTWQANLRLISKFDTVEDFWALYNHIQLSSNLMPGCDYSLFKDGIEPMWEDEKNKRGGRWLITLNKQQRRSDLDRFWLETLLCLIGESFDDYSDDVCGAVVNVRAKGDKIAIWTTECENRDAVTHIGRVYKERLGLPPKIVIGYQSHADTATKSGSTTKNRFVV

Compound	KAS (equilibrium association constant) for eIF4E [1]	KAS for hDcpS [2]	KAS for CeDcpS [3]	also measured
CO[C@@H]1[C@H](O)[C@@H](COP(=O)(O)OP(=O)([O-])OP(=O)(O)OC[C@H]2O[C@@H](n3cnc4c(=O)[nH]c(N)nc43)[C@H](O)[C@@H]2O)O[C@H]1n1c[n+](C)c2c(O)nc(N)nc21 [m2^7,2′-OGpppG]	10.8 ± 0.3 µM⁻¹			
C[n+]1cn([C@@H]2O[C@H](COP(=O)(O)CP(=O)(O)OP(=O)(O)OC[C@H]3O[C@@H](n4cnc5c(=O)[nH]c(N)nc54)[C@H](O)[C@@H]3O)[C@@H](O)[C@H]2O)c2nc(N)[nH]c(=O)c21 [m^7GpCH2ppG]		234 ± 14^e μM^−1	8.6 ± 0.4^c μM^−1	
C[n+]1cn([C@@H]2O[C@H](COP(=O)(O)OP(=O)(O)O)[C@@H](O)[C@H]2O)c2nc(N)[nH]c(=O)c21 [m^7GDP, 7-methylguanosine diphosphate]		114 ± 8^b μM^−1	97 ± 12^c μM^−1	
C[n+]1cn(C2OC(COP(=O)(O)OP(O)(=S)OP(=O)(O)OCC3OC(n4cnc5c(=O)[nH]c(N)nc54)C(O)C3O)C(O)C2O)c2nc(N)[nH]c(=O)c21 (centres unmarked) [m^7GppSpG D2]	23.0 ± 0.4 µM⁻¹			% of stacked conformation [4]: 60.8 ± 0.2%
C[n+]1cn([C@@H]2O[C@H](COP(=O)(O)OP(=O)(O)OP(=O)(O)OC[C@H]3O[C@@H](n4c[n+](C)c5c(=O)[nH]c(N)nc54)[C@H](O)[C@@H]3O)[C@@H](O)[C@H]2O)c2nc(N)[nH]c(=O)c21 [m^7Gpppm^7G]	5.0 ± 0.2 µM⁻¹			
CO[C@H]1[C@@H](O)[C@H]([n+]2cn(C)c3c(=O)[nH]c(N)nc32)O[C@@H]1COP(=O)([O-])OP(=O)(O)OP(=O)(O)OC[C@H]1O[C@@H](n2cnc3c(=O)[nH]c(N)nc32)[C@H](O)[C@@H]1O [m2^7,3′-OGpppG]				Time of max. (time point of maximal protein expression, functional RNA stability) [5]: 11.45 ± 0.07 h
C[n+]1cn([C@@H]2O[C@H](COP(=O)([O-])NP(=O)(O)OP(=O)(O)OC[C@H]3O[C@@H](n4cnc5c(=O)[nH]c(N)nc54)[C@H](O)[C@@H]3O)[C@@H](O)[C@H]2O)c2nc(N)[nH]c(=O)c21.N.N [m^7GpNHppG]		218 ± 24^d μM^−1	66 ± 9^c μM^−1	
C[n+]1cn([C@@H]2O[C@H](COP(=O)(O)OP(O)(=S)OP(=O)(O)OC[C@H]3O[C@@H](n4cnc5c(=O)[nH]c(N)nc54)[C@H](O)[C@@H]3O)[C@@H](O)[C@H]2O)c2nc(N)[nH]c(=O)c21 (some centres unmarked) [m^7GppSpG D1]	45.0 ± 1.1 µM⁻¹			Percent of cleavage, x (%) CeDcpS 10 min ([6]; reaction time 10 min): 100%; Percent of cleavage, x (%) CeDcpS 90 min ([6]; reaction time 90 min): 100%; Percent of cleavage, x (%) hDcpS 10 min ([7]; reaction time 10 min): 100%; Percent of cleavage, x (%) hDcpS 90 min ([7]; reaction time 90 min): 100%; % of stacked conformation [4]: 61.8 ± 0.7%
